Data taken from publication PMC4195389 (Journal of the American Chemical Society, 2014).

Tests used:
[1] = tested on: matched sites in the DNA duplex; test: Binding competition gels with [Rh; conditions: competition with 4 μM [Rh(bpy)2(phi)]3+; up to 1:15 DNA:complex; data not shown
[2] = Metalloinsertor pH titrations; type: physicochemical; conditions: chrysi immine proton; ambient temperature, 0.1 M NaCl; racemic mixtures
Summary of the method: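 Test compound at 25 μM in 0.1 M NaCl is titrated from about pH 4.5 to 10.5 and back with 6 mM NaOH or 10 mM HCl, with pH followed by electrode. A UV-vis spectrum is recorded after each addition. Absorbance at one strongly changing wavelength is plotted against pH, and pKa is taken from the inflection of the sigmoid. Values from three separate experiments are pooled and averaged.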

[3] = tested on: HCT116N and HCT116O cells; test: MTT cytotoxicity assay; type: cell-based; conditions: 72 h
Summary of the method: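 HCT116N and HCT116O cells are seeded at 50,000 cells/well in 96-well format and exposed to test compound for 72 h. MTT labelling follows for 4 h at 37 °C under 5% CO2, and formazan is dissolved in acidified SDS. The read-out is A570 minus A690 background. Percent viability is formazan of treated over untreated cells. Differential cytotoxicity is the difference in percent viability between the two lines.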

[4] = tested on: DNA hairpin 5′-[…]-3′ with CC mismatch; test: Covalent DNA binding assay; conditions: 30 min at 37 °C; neutral phosphate buffer or 5 mM glutathione
[5] = tested on: HCT116N cells (MMR-proficient) and HCT116O cells (MMR-deficient); type: cell-based
[6] = tested on: 36-mer DNA duplex containing a CC mismatch; type: binding
[7] = tested on: HCT116N cells (MMR-proficient); test: Cell death mode flow cytometry assay; type: cell-based; conditions: 72 h
Summary of the method: (§1)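 HCT116 cells, grown in RPMI 1640 with 10% FBS, glutamine, non-essential amino acids, pyruvate, penicillin/streptomycin and 400 μg/mL G418 at 37 °C under 5% CO2, are exposed to test compound (0–0.5 μM) for 72 h. They are then trypsinized, washed in cold PBS, pelleted and resuspended in PBS at 10^6 cells/mL. Staining is 30 min with propidium iodide (1 μg/mL final) plus YO-PRO-1 (50 nM final). Flow-cytometry events are gated as live, apoptotic, necrotic or dead.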

[8] = tested on: HCT116O cells (MMR-deficient); test: Cell death mode flow cytometry assay; type: cell-based; conditions: 72 h
Summary of the method: as §1

Molecule | pKa [2] | optimal concentration for differential cytotoxicity [3] [nM] | concentration required for optimal differential activity [5] [µM] | differential inhibition (difference in %BrdU incorporation between HCT116N and HCT116O cells) [5] [%] | also measured
Λ-[Rh(chrysi)(phen)(DPE)]^2+ | – | – | – | – | binding at matched sites [1]: no binding at matched sites
[Rh(chrysi)(phen)(PPE)]Cl2 [[Rh(chrysi)(phen)(PPE)]^2+] | 8.9 ± 0.4 | 720 | 1 | 53 ± 7 | covalent DNA binding [4]: no covalent DNA binding
N.N.[Cl][Pt][Cl] [cisplatin, cis-diamminedichloroplatinum, reference compound] | – | – | – | – | concentration required for optimal biological activity [5]: 6 μM
[Rh(HDPA)2(chrysi)]^3+ [reference compound] | – | 25000 | 10 | – | –
[Rh(chrysi)(phen)(PyOctanol)]Cl2 [[Rh(chrysi)(phen)(PyOctanol)]^2+] | – | 480 | – | – | –
[Rh(chrysi)(phen)(DPE)]Cl2 [[Rh(chrysi)(phen)(DPE)]^2+] | 8.7 ± 0.2 | 6000 | 3 | 55 ± 2 | –
Δ-[Rh(chrysi)(phen)(DPE)]^2+ | – | – | – | – | binding at matched sites [1]: no binding at matched sites; lower binding affinity for mismatched DNA as compared to Δ-[Rh(bpy)2(chrysi)]3+ [6]: ~5 fold
[Rh(chrysi)(phen)(PPO)]Cl2 [[Rh(chrysi)(phen)(PPO)]^2+] | 8.3 ± 0.3 | 320 | 0.3 | 62 ± 2 | live cells ([7]; 0.2 μM): 57 ± 7%; cells in the apoptotic region ([7]; following metalloinsertor treatment): 25 ± 7%; mode of cell death ([8]; 0.2 or 0.5 μM, HCT116O versus HCT116N): induces necrosis preferentially in the MMR-deficient HCT116O cell line; live cells ([8]; HCT116O, 0.2 μM): 28 ± 6%; necrotic cells ([8]; HCT116O, 0.2 μM): 13 ± 2%; cells in the apoptotic region ([8]; HCT116O, following metalloinsertor treatment): 17 ± 7%
